Calls of active or inactive are those of the source. No cut-off for these calls is given here.
Assays:
[1] = organism: Oryctolagus cuniculus; assay: Inotropic effect on isolated rabbit heart assessed as increase in left atrium stroke volume; assay type: functional, Cardiac atrium; parameters: concentration or dose not given beside the values
Summary of the method: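 Isolated perfused rabbit left atrium, HEPES buffer pH 7.4 (mM: 118 NaCl, 4.7 KCl, 2.5 CaCl2, 1.2 MgCl2, 25 NaHCO3, 10 glucose, 10 HEPES; 0.1% BSA) pumped at 1.25 mL/min. 60 min stabilization, pacing 1.5 Hz. Single dose 3×10^-5 M (DMSO stock diluted in buffer) after control cycle; 12-min cycles, stroke volume read every 2 min. Reported as % stroke volume increase, means ± SE, ANOVA.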

[2] = organism: Oryctolagus cuniculus; assay: Chronotropic effect on isolated rabbit heart assessed as change in heart beats; assay type: functional
Summary of the method: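 Heart rate measured in isolated rabbit hearts from the electrocardiogram in a volume conduction model. Samples at 3×10^-5 M, dissolved in DMSO and diluted in HEPES buffer. Rate recorded before (control) and after sample. Means ± SE, repeated measures compared by ANOVA, P < 0.05.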

| Compound | Activity [1] [%] | Activity [2] [bpm] | Activity ([1]; Cardiac atrium) |
| --- | --- | --- | --- |
| Cc1nnc2n1-c1ccc(NC(=O)CN3CCN(Cc4ccc5c(c4)OCO5)CC3)cc1CC2 | 5.1 | 136.9 | – |
| CC(=O)N1CCN(CC(=O)Nc2ccc3c(c2)CCc2nnc(C)n2-3)CC1 | – | – | inactive |
| COc1cc(CN2CCN(CC(=O)Nc3ccc4c(c3)CCc3nnc(C)n3-4)CC2)ccc1OCc1ccccc1 | 9 | 111.5 | – |
| COc1ccc(CN2CCN(CC(=O)Nc3ccc4c(c3)CCc3nnc(C)n3-4)CC2)cc1 | 10.1 | 105.6 | – |
| O=C(CN1CCN(C(=O)c2cccc(Cl)c2)CC1)Nc1ccc2c(c1)CCc1nnc(Cc3ccccc3)n1-2 | 2.4 | – | – |
| Cc1nnc2n1-c1ccc(NC(=O)CN3CCN(C(=O)c4ccccc4)CC3)cc1CC2 | – | – | inactive |
| Cc1nnc2n1-c1ccc(NC(=O)CN3CCN(C(=O)c4cccc(Cl)c4)CC3)cc1CC2 | – | – | inactive |
| Cc1ccc(C(=O)N2CCN(CC(=O)Nc3ccc4c(c3)CCc3nnc(Cc5ccccc5)n3-4)CC2)cc1 | 0.7 | – | – |
| COc1ccc(C(=O)N2CCN(CC(=O)Nc3ccc4c(c3)CCc3nnc(C)n3-4)CC2)cc1OC | 5.3 | 129.2 | – |
| Cc1cccc(C(=O)N2CCN(CC(=O)Nc3ccc4c(c3)CCc3nnc(Cc5ccccc5)n3-4)CC2)c1 | 0.5 | – | – |
| Cc1ccc(C(=O)N2CCN(CC(=O)Nc3ccc4c(c3)CCc3nnc(C)n3-4)CC2)cc1 | 1.3 | – | – |
| Cc1cccc(C(=O)N2CCN(CC(=O)Nc3ccc4c(c3)CCc3nnc(C)n3-4)CC2)c1 | 8.8 | – | – |
| Cc1[nH]c(=O)c(C#N)cc1-c1ccncc1 [MILRINONE] | 4.7 | – | – |
| O=C(CN1CCN(Cc2ccc3c(c2)OCO3)CC1)Nc1ccc2c(c1)CCc1nnc(Cc3ccccc3)n1-2 | 5.2 | 89.2 | – |
| Cc1nnc2n1-c1ccc(NC(=O)CN3CCN(Cc4ccccc4Br)CC3)cc1CC2 | – | – | inactive |
| Cc1nnc2n1-c1ccc(NC(=O)CN3CCN(C(=O)c4cccc([N+](=O)[O-])c4)CC3)cc1CC2 | – | – | inactive |
| Cc1nnc2n1-c1ccc(NC(=O)CN3CCN(Cc4ccccc4)CC3)cc1CC2 | – | – | inactive |
| Cc1nnc2n1-c1ccc(NC(=O)CN3CCN(C(=O)c4ccc([N+](=O)[O-])cc4)CC3)cc1CC2 | – | – | inactive |
| O=C(CN1CCN(C(=O)c2ccccc2)CC1)Nc1ccc2c(c1)CCc1nnc(Cc3ccccc3)n1-2 | – | – | inactive |
| O=C(CN1CCN(Cc2ccccc2)CC1)Nc1ccc2c(c1)CCc1nnc(Cc3ccccc3)n1-2 | 13.2 | 109.3 | – |
